Hits are enriched below; roughly 2% of the tested compounds scored in any of these assays.
CRFBP-R2 agonist = agonists of human CRF-binding protein/CRF-R2 receptor complex; hit rate 0.46% among 350,000; HEK293 CRF-R2/CRF-BP, calcium dye fluorescence (FLIPR); percent of saturating CRF peptide response; activation, % at 13.2 µM;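 active means activation of at least 50%, plus an integration ratio under a set limit after plate pattern correction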;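 further: plate controls were neutral control wells without compound for no effect and CRF at EC100 for full effect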
GPR7 antagonist = blocks human GPR7 receptor signaling; hit rate 1.1% among 290,000; inhibition, % at 4.4 µM; AID 1861; GPR7-expressing cells, fluorescence antagonist assay; P48145; in the data active means inhibition above about 16%, passing the limit was not always enough;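 further: cells stimulated with the agonist NPW; 0% = agonist with vehicle and 100% = vehicle without agonist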
TRPML3 agonist = agonists of human TRPML3 channel | HEK293 TRPML3-YFP, Fluo-8 calcium fluorescence; 100% = the carbachol control signal | activation, % at 3 µM | Q8TDD5 | hit rate 0.29% among 220,000;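 active means activation above its plate's cutoff, the mean activation of the plate's test wells plus 3 SD, cut at about 12% in these data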;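 further: 0% = DMSO only wells and 100% = carbachol wells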
Target sequence (Q8TDD5 whole entry, looked up): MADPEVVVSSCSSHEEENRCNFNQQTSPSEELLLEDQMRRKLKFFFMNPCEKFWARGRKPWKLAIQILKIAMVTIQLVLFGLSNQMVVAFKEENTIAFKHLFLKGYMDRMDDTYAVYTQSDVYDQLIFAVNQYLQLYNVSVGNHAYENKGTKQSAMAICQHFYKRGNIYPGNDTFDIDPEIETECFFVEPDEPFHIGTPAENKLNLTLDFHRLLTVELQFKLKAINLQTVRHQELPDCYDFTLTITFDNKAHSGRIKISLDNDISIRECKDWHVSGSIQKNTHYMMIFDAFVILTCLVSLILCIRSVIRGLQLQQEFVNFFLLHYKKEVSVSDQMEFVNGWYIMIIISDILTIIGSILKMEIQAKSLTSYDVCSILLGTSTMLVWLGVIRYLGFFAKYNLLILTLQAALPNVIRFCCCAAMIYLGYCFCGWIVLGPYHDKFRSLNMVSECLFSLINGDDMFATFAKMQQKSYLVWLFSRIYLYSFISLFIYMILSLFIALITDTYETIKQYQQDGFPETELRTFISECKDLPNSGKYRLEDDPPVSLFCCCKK
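Test system – HEK293 line with stable expression of human TRPML3-YFP channel · Control set – carbachol 87 µM final as high control (100%), DMSO as low control (0%) · Signal – Fluo-8 calcium dye fluorescence, ex 470-495, em 515-575 nm · Incubation – 1-h 37 °C dye load, 5-s basal, 120-s post-compound reads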
CRFBP-R2 block = CRF-BP/CRF-R2 complex antagonism. HEK293 CRF-R2/CRF-BP, CRF-induced calcium fluorescence. inhibition, % at 11.8 µM. hit rate 0.59% among 350,000. AID 588475;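 active means inhibition of the ligand-induced calcium signal above about 50% at the single tested concentration, limit read from the data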
TRPN1 ag = activates the zebrafish TRPN1 channel; HEK293 zebrafish TRPN1-YFP, Fluo-8 calcium fluorescence; 100% = response to 87 µM carbachol; activation, % at 3 µM; hit rate 0.18% among 220,000;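 active means activation above its plate's cutoff, the mean activation of test wells on that plate plus 3 SD, cut at about 19% in these data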;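 further: 0% = DMSO alone and 100% = 87 µM carbachol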
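Material: zebrafish TRPN1-YFP in HEK293 cells; Doses: single test compound dose, 3 µM nominal, 0.3% DMSO; Timing: dye loading 1 h at 37 °C, then 30 min room temperature; Technique: intracellular calcium fluorescence with Fluo-8; Benchmarks: high carbachol 87 µM, low DMSO alone.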
Starred values were filed as active, the others as inactive; nt = no result shown; ! = a repeat was not active.

SMILES | CRFBP-R2 agonist | GPR7 antagonist | TRPML3 agonist | CRFBP-R2 block | TRPN1 ag
COc1ccccc1N1CCN(C(c2ccc(C)cc2)c2nnnn2C(C)C)CC1 (configuration not stated) | -0.4 | 17.4 | -0.2 | 6.2 | -1.8
COc1ccc(C(=O)OCC(=O)N(C)C2CCS(=O)(=O)C2)cc1S(=O)(=O)N(C)Cc1ccccc1 (configuration not stated) | -2.5 | nt | nt | 109.4* | nt
Cc1ccc(S(=O)(=O)N(CC(=O)Nc2ccccc2C(=O)O)c2ccccc2C)cc1 | 0.0 | -13.7 | -0.4 | 18.6 | -0.7
COc1nc(NC(=O)c2ccc(F)cc2)nc(OC)c1-c1ccccc1 | 0.8 | -8.2 | nt | -2.2 | nt
Cc1ccc(N(CC(=O)NCCc2ccc(F)cc2)S(=O)(=O)c2ccc(Cl)c([N+](=O)[O-])c2)c(C)c1 | -0.4 | 47.5* | 0.5 | -7.5 | 0.2
CCc1sc(C(=O)NCCc2ccc(S(N)(=O)=O)cc2)cc1C | -0.1 | -2.7 | nt | -0.2 | nt
COC(=O)C1CCN(C(=O)COC(=O)c2cc([N+](=O)[O-])ccc2N2CCOCC2)CC1 | 0.1 | nt | nt | 104.9* | nt
CC(OC(=O)/C(C#N)=C/c1ccc(N(C)C)cc1)C(=O)N(C)Cc1ccccc1 (configuration not stated) | 62.7* | 11.4 | nt | -60.9 | nt
COc1ccc(-c2c(C)nn3c(N4CCOCC4)cc(C)nc23)cc1OC | -1.2 | -12.1 | nt | 12.7 | nt
CC1=CC(C)(C)N(C(=O)CSc2ncn[nH]2)c2ccccc21 | 4.1 | -11.2 | -0.8 | -18.9 | -1.4
COc1ccc(NC(=O)CN(C)C(=O)CSCc2c(C)noc2C)cc1 | -1.6 | nt | nt | -6.4 | nt
Cc1[nH]c2ccccc2c1/C=C/c1cc[n+](C)cc1 | 81.3* | -6.6 | 2.2 | -93.9 | 1.1
CCCN1C(=O)/C(=C/c2ccc(N3CCCC3)c(C)c2)NC1=S | 346.1* | 4.2 | 52.1* | -443.8 | 84.6*
O=C(OCC(=O)N1CCN(S(=O)(=O)c2ccc(Cl)cc2)CC1)c1ccc([N+](=O)[O-])o1 | -0.6 | 19.8* | 0.2 | 40.9 | -0.3
CCN1/C(=C/c2ccc3ccccc3[n+]2CC)C=Cc2ccccc21 | -0.9 | 53.0* | 0.2 | 8.9 | -0.9
Cc1ccc(C2(C)NC(=O)N(CC(=O)Nc3nc(-c4ccccn4)cs3)C2=O)cc1 (configuration not stated) | 4.3 | nt | nt | -29.5 | nt
COc1ccc(N(CC(=O)Nc2ccc3c(c2)OCO3)S(=O)(=O)c2ccc(F)cc2)cc1 | -0.1 | -10.2 | 0.6 | 8.7 | 0.6
O=C(Nc1cccs1)Nc1ccccc1Cl | 3.7 | -10.9 | 2.2 | 15.3 | 4.0
c1ccc(C2CC(c3cccs3)Nc3nnnn32)cc1 (configuration not stated) | -0.2 | 1.7 | 0.7 | -7.2 | 3.2
Nc1nonc1C(=O)N/N=C/c1cc(Br)ccc1O | 56.3* | -5.9 | 3.1 | -35.9 | 4.3
CCC(C)NC(=O)CSc1nc2ccccc2c(=O)n1CCCC(=O)NCC1CCCO1 (configuration not stated) | -4.3 | -4.7 | 0.9 | 50.7* | 0.8
COCCN(C(=O)c1ccccc1Oc1ccccc1)c1c(N)n(CC(C)C)c(=O)[nH]c1=O | -1.0 | nt | nt | 5.8 | nt
COc1ccc(N(C)S(=O)(=O)c2cccc3cccnc23)c(OC)c1 | -1.0 | -0.6 | 0.5 | -11.0 | 1.7
O=C(c1ccccc1)N1CCN(c2ccc(Cl)cc2)CC1 | -0.7 | 19.9* | 1.2 | -8.8 | 3.0
CCCC(C(=O)NCCC(C)C)N(Cc1ccccc1Cl)C(=O)c1snc(C(N)=O)c1N (configuration not stated) | -0.1 | -12.0 | nt | -3.7 | nt
SMILES | CRFBP-R2 agonist | GPR7 antagonist | TRPML3 agonist | CRFBP-R2 block | TRPN1 ag
COc1ccc(/C=C\C(=O)O[C@@H]2C(O)C(O[C@@H]3OC(C)[C@H](O[C@@H]4OCC(O[C@H]5O[C@H](CO)[C@@H](O)C(O)C5O)C(O)C4O)C(O)C3O)[C@H](OC(=O)[C@]34CCC(C)(C)C[C@@H]3C3=CCC5[C@@]6(C)CC(O)C(O[C@@H]7OC(CO)C(O)[C@H](O)[C@H]7O)[C@@](C)(C(=O)O)C6CC[C@@]5(C)[C@]3(CO)CC4)O[C@H]2C)cc1 (some centres not stated) | 132.4* | nt | nt | -49.4 | nt
O=C(/C=C/c1cn(CC(O)CN2CCCCCC2)c2ccccc12)c1cccs1 (configuration not stated) | 64.9* | 1.6 | 2.1 | -126.6 | 2.1
CCCn1nc([N+](=O)[O-])c(C(C#N)c2nc3ccccc3o2)c(Cl)c1=O (configuration not stated) | 2.9 | 0.6 | -0.2 | 74.4* | -0.7
N#CCc1nc(CSc2nc3ccccc3s2)cs1 | -0.2 | 16.2* | 0.1 | 9.1 | -0.2
CC(=O)N1N=C(C)CC1c1ccc(O)cc1 (configuration not stated) | 1.4 | -9.0 | 0.6 | -6.8 | -0.6
Cc1c(C(=O)NCC2CCCO2)sc2nc(-c3ccc(F)cc3)cn12 (configuration not stated) | -5.0 | -1.4 | 0.5 | 55.7* | 2.0
CC(=O)Cc1cc(O)c2ccccc2c1OC(=O)c1ccc(Br)cc1 | -1.8 | -13.4 | -0.1 | 67.6* | -1.0
CCN(CC)C(=O)c1ccc(/C=C/c2c[nH]c3ccccc23)[n+](C)c1 | 53.6* | 1.6 | 0.9 | -15.5 | 2.9
Cc1cccc2cc(CN(Cc3cccnc3)C(=S)NCCCN(C)C)c(=O)[nH]c12 | 0.4 | 1.6 | 1.1 | -26.6 | 0.0
CC(=O)c1cc(NC(=O)c2ccc(C)cc2)c(=O)oc1/C=C/N(C)C | 122.8* | -9.9 | 0.9 | -83.2 | 2.8
COc1ccc(S(=O)(=O)Nc2ccc(C)c(S(=O)(=O)N3CCOCC3)c2)cc1[N+](=O)[O-] | -0.7 | nt | nt | 11.8 | nt
N#CCSc1ccccc1NC(=O)COC(=O)CCN1C(=O)C2CC=CCC2C1=O (configuration not stated) | -3.1 | nt | nt | 3.2 | nt
O=C(c1ccccc1)c1nc2ccccc2[nH]c1=O | -0.9 | -13.8 | -0.3 | 66.8* | -0.4
COc1ccccc1-n1c(SC)nc2c(sc(=S)n2-c2ccccc2)c1=O | 0.6 | -19.1 | nt | 21.2 | nt
Cc1ccccc1-c1ccc(=O)n(CC(=O)Nc2ccc(C(=O)N3CCCC3)cc2)n1 | -0.4 | 6.1 | -0.3 | -7.8 | 0.3
COc1ccc(C2C(C(=O)c3cccs3)=C(O)C(=O)N2c2nnc(C)s2)cc1OC (configuration not stated) | 21.2 | -4.1 | 1.1 | -25.5 | 0.2
Cc1nn(-c2ccccc2)c(C)c1C(=O)OCC(=O)Nc1cccc(S(N)(=O)=O)c1 | -0.9 | nt | nt | 1.9 | nt
CC(C)c1ccc(C2(C)NC(=O)N(CC(=O)NC3CCCC(C)C3C)C2=O)cc1 (configuration not stated) | 0.7 | nt | nt | -14.0 | nt
COc1cccc(-c2nc(=S)c3c(n2Cc2ccco2)CCCC3)c1 | 4.0 | -4.2 | -0.6 | -78.4 | 0.1
O=C1[C@@H]2[C@@H](CN3CN(c4ccccc4)N=C(c4ccccc4)[C@@]23c2ccccc2)C(=O)N1c1ccccc1 | 1.9 | nt | nt | 11.1 | nt
CCc1ccc(-c2cc(C)no2)cc1S(=O)(=O)Nc1ccc(Cl)cn1 | 0.6 | -10.0 | nt | 57.1* | nt
Nc1nonc1-n1nnc(C(=O)N/N=C/c2ccccc2)c1CSc1ccc(Cl)cc1 | 109.7* | -14.4 | 1.0 | -77.1 | 0.4

Screening results deposited in PubChem by several laboratories.
